Experimental data as given in paper PMC12808237 (Nature Communications, 2025).
Blank lines part the entries; values can stand above or below the compound they belong to.

Assays:
[1] = system: MITF-dependent target genes; conditions: cited from earlier work
[2] = system: melanoma cell lines; conditions: cited from earlier work
[3] = molecular target: T1, MITF(217-296) (Homo sapiens, UniProt O75030); test: Protein-observed NMR titration; type: binding
T1 sequence (O75030 217-296 isoform O75030-9): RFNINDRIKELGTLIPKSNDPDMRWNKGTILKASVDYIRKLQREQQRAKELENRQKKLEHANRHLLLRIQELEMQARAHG

[4] = molecular target: T1, MITF(217-296); test: 19F NMR reporter assay; type: binding
[5] = molecular target: T2, MITF(180-296) (Homo sapiens, UniProt O75030); test: Surface plasmon resonance; type: binding; conditions: 25 °C
T2 sequence (O75030 287-403): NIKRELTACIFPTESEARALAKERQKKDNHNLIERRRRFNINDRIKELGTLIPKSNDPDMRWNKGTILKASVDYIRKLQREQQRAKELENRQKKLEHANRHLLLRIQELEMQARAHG
How it was run: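 MITF(180-296), biotinylated via C-terminal Avi-tag, was captured on a streptavidin chip at 6 µg mL-1 to ~3000 RU. Run at 25 °C in 25 mM Tris-HCl pH 7.5, 150 mM NaCl, 0.05% Tween 20, 3 mM EDTA, 0.5 mM TCEP, 10 mM L-arginine, 3% DMSO. Test compound was injected as a 2- or 3-fold series at 60 µL min-1 (60 s association, 150 s dissociation). Double-referenced data were fitted globally to a 1:1 model for kon, koff and KD.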

[6] = molecular target: T3, MITF(180-296) (Homo sapiens, UniProt O75030); test: Isothermal titration calorimetry; type: binding; conditions: 25 °C, n = 2, mean ± SD
T3 sequence (O75030 300-403 limits assumed): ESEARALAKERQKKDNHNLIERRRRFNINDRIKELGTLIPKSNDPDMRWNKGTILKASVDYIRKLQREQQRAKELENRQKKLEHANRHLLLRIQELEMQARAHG
How it was run: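 Run at 25 °C in high-feedback mode. Buffer: 25 mM Tris-HCl pH 7.5, 150 mM NaCl, 10 mM L-arginine, 3 mM EDTA, 0.5 mM TCEP. Cell held 12 µM purified dimeric wild-type avi-tagged MITF(180-296), dialysed twice at 4 °C, with 2% DMSO. Syringe held 182–220 µM test compound diluted from DMSO. Duplicates were fitted with automatic baseline/integration; reported as mean ± SD.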

[7] = molecular target: MYC/MAX (Homo sapiens, UniProt P01106+P61244); test: NMR chemical shift perturbation; type: binding
Chain of MYC/MAX (P01106 368-449): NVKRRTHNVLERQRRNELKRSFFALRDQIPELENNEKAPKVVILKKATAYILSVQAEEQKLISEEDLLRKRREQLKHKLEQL
Chain of MYC/MAX (P61244 22-102): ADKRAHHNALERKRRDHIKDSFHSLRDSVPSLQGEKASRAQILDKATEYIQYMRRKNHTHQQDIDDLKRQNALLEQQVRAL

[8] = molecular target: T3, MITF(180-296); test: Nano differential scanning fluorimetry; type: binding; conditions: nanoDSF, compound at 50 μM
How it was run: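 Wild-type MITF(180-296) was spun 16,000 × g, 10 min, 4 °C, then used at 0.3 mg mL-1 final in 50 mM HEPES pH 8, 300 mM NaCl, 5% glycerol, 1 mM TCEP. Test compound 50 μM final, 3% DMSO; DMSO for apo. Shaken 30 min at RT and re-spun. Heated 20–95 °C at 0.5 °C min-1; 280 nm excitation, 330/350 nm emission. Duplicates.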

[9] = system: MITF(180-296) A264C; test: ITC with MITF variant A264C; type: binding, human; conditions: 25 °C
[10] = system: MITF(180-296) R263A; test: ITC with MITF variant R263A; type: binding, human; conditions: 25 °C
[11] = system: MITF(180-296) Q261A; test: ITC with MITF variant Q261A; type: binding, human; conditions: 25 °C
[12] = KD (MITF NMR KD), protein-observed NMR titration
[13] = SPR KD,eq, equilibrium affinity

Structure (SMILES): NS(=O)(=O)c1ccc(NC2=CC(=O)c3ccccc3C2=O)cc1 [ML329]
effect on MITF-dependent target genes [1]: induce downregulation of a subset of MITF-dependent target genes | effect on survival of melanoma cell lines [2]: negatively impact survival of melanoma cell lines

Structure (SMILES): O=C(O)c1cc2ccc(C#CC3(O)CCCCC3)cc2n1-c1ccccc1 [compound 6]
Ki [4]: 2.6 µM | improved binding affinity compared to compound 3 ([4]; Ki of 6 versus KD of 3): > 100 fold | Kd [5, 13]: 8 µM | ITC KD [6]: low-μM range | Kd [7]: > 200 µM

Structure (SMILES): Cc1cc(C#CC2(O)CCCCC2)cc2c1cc(C(=O)O)n2-c1ccccc1 [compound 7]
Kd [5, 13]: 4 µM | ITC KD [6]: low-μM range | Kd [7]: > 200 µM

Structure (SMILES): O=C(O)c1cc2ccc(C#CC3(O)CCCCC3)cc2n1-c1cccc(Cl)c1 [compound 8]
Kd [5, 13]: 1.9 µM | Kd ([5]; kinetic affinity constant (KD,kin), SPR, from kon and koff): 1.8 µM | Kd ([6]; ITC KD): 0.47 ± 0.17 µM | -TΔS ([6]; ITC): 2.96 ± 2.08 kcal/mol | ΔG ([6]; ITC): -8.63 ± 0.21 kcal/mol | ΔH ([6]; ITC): -11.8 ± 1.55 kcal/mol | thermal stabilization of MITF [8]: 3.4 °C | binding to MITF variant by ITC [9]: significant disruption of binding interactions | binding to MITF variant by ITC [10]: significant disruption of binding interactions | binding to MITF variant by ITC [11]: significant disruption of binding interactions

The remaining lines, values ahead:

Kd ([3]; KD, protein-observed NMR titrations): 1000 µM
Structure (SMILES): O=C(O)c1cc2cc(F)ccc2n1-c1ccc(F)cc1 [compound 1]

Kd [3, 12]: 327 µM | ligand efficiency ([4]; from NMR affinities): 0.25
Structure (SMILES): O=C(O)c1[nH]c2ccc(Cl)cc2c1-c1ccccc1 [compound 3]

Kd [3, 12]: 104 µM
Structure (SMILES): O=C(O)c1[nH]c2ccc(Cl)cc2c1-c1ccc(F)cc1 [compound 5]
